Hits are enriched below; roughly 4.1% of the tested compounds scored in any of these assays.
UPR CHOP act: activators of apoptotic CHOP UPR arm, primary screen, cell-based, CHO-CHOP luciferase reporter, luminescence, uHTS | UPR activation; percent of tunicamycin response over DMSO baseline | activation, % at 10 µM | 330,000 compounds, 0.34% hits | AID 449763, 2010;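 active = at 10 µM dose, activation of 40% or more, normalized to positive control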;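 note: 100% = tunicamycin at 10 µg/mL and 0% = DMSO alone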
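Test system: CHO-CHOP cells, stable luciferase reporter of PERK-eIF2a-CHOP signalling | Quantity: 500 CHO-CHOP cells per well | Buffer or medium: F12 plus 10% serum | Compound dosing: 10 µM single point, 0.5% DMSO | Schedule: 6 h compound treatment, 37 °C | Signal: Luciferase luminescence | Control set: Tunicamycin high control, DMSO low control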
Mdm2-MdmX inh: inhibitors of human Mdm2-MdmX association, primary screen, cell-based, luminescence, split luciferase, SaOS-2, uHTS | Protein Mdm4 (Homo sapiens) + E3 ubiquitin-protein ligase Mdm2 (Homo sapiens), … | SaOS-2 split-luciferase Mdm2/MdmX complementation | inhibition, % at 8 µM | 330,000 compounds, 3% hits;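 active = inhibition of at least 50% at 8 µM in the primary screen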
UBC13 polyUb: UBC13 polyubiquitin chain formation inhibitors, primary screen, biochemical, TR-FRET, uHTS; AID 485273, 2010; Ubiquitin-conjugating enzyme E2 N (Homo sapiens), P61088; inhibition, % at 20 µM; 330,000 compounds, 0.47% hits; in the data active = inhibition above about 45%, passing the limit was not always enough
UPR XBP1 act: activators of adaptive XBP1 UPR arm, primary screen, cell-based, CHO-XBP1 luciferase reporter, luminescence, uHTS; IRE1-XBP1 UPR activation; percent of tunicamycin response, DMSO as zero; activation, % at 20 µM; 330,000 compounds, 0.33% hits; AID 463104, 2010;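 active = versus positive control, 20 µM dose yields 30% or more activation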;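 note: 100% = tunicamycin at 10 µg/mL and 0% = DMSO only wells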
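Material: CHO cell line with stable XBP1 luciferase reporter; buffer or medium: F12 medium containing 10% fetal bovine serum; compound: single point, 20 µM final compound, 1% DMSO; incubation: 6 h treatment, 37 °C; measured by: glow luminescence from Steady-Glo reagent; evaluation: activation, % of tunicamycin; control set: tunicamycin high, DMSO low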
Apaf-1 inh: inhibitors of human Apaf-1 apoptosome, primary screen, biochemical, DEVD-Rh110 fluorescence, uHTS. 330,000 compounds, 0.71% hits. reconstituted apoptosome caspase-3 activity. Apoptotic protease-activating factor 1 (Homo sapiens), O14727. inhibition, % at 20 µM; active = inhibition of at least 40% at 20 µM;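 note: plate controls were DMSO wells for no effect and DEVD-CHO caspase inhibitor wells for full effect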
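Assay system: Apoptosome proteins | Medium: pH 7.5 Hepes buffer with CHAPS, BSA, DTT | Also added: Cytochrome c and DEVD-Rh110 substrate | Times: 30 min plus 50 min, RT | Detection: Rhodamine 110 fluorescence at Ex 480/Em 540 nm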
Mdm2-MdmX conf: Mdm2-MdmX complex disruptors, retested hits, confirmation, luminescence, single concentration. shares compounds with Mdm2-MdmX inh. Mdm2-MdmX binding, luminescent assay. inhibition, % at 8 µM. 10,000 compounds, 55% hits; in the data active = inhibition above about 40%
FLuc counter: full-length luciferase signal inhibition, confirmation, counter-screen for Mdm2/MdmX interaction inhibitor project, cell-based, single concentration, SaOS-2; shares compounds with Mdm2-MdmX inh; SaOS-2 full-length luciferase counterscreen, luminescence; inhibition, % at 8 µM; 6,200 compounds, 77% hits;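 active = mean inhibition at 8 µM reaching about 37%, which flags the compound as non-specific, limit read from the data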;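 note: p53-null SaOS-2 cells with luciferase driven by a doxycycline-inducible promoter; compound on cells about two nights before reading with doxycycline added after day one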
* hit, by the source's call; x = no result shown; ! = not active in a repeat.

SMILES	UPR CHOP act	Mdm2-MdmX inh	UBC13 polyUb	UPR XBP1 act	Apaf-1 inh	Mdm2-MdmX conf	FLuc counter
CC(C(=O)Nc1cccc(C#N)c1)N(C)CCOc1ccccc1 (configuration not stated)	2	-3	5	1	9	x	x
C=CCN(CC=C)S(=O)(=O)c1ccc2nc(NC(=O)C(C)C)sc2c1	2	59*	-9	5	9	60*	52*
COc1cc(/C=C/C(=O)c2cccc([N+](=O)[O-])c2)cc(OC)c1OC	19	52*	-15	-3	10	22	x
CC1=C([N+](=O)[O-])C(c2cccc(Br)c2)C2=C(N1)c1ccccc1C2=O (configuration not stated)	-2	74*	-32	17	-2	66*	84*
Cc1c(C(=O)N2CCN(Cc3ccc4c(c3)OCO4)CC2)sc2ncnc(N3CCN(c4ccccc4F)CC3)c12	2	63*	29	3	12	23	x
CN1C(=O)/C(=C/c2coc3ccc(O)cc3c2=O)SC1=S	5	23	-5	2	-10	x	x
Cc1cc(N2CCCCC2)nc(NCc2ccccc2)n1	-1	65*	23	4	-7	45*	61*
CC1=NOC(=O)/C1=C\c1ccc(-c2ccc(Cl)c(C(=O)O)c2)o1	-1	16	-25	-4	15	x	x
Fc1ccc(NC(=S)NNc2ncc(C(F)(F)F)cc2Cl)c(F)c1	-3	77*	-7	-1	4	49*	67*
Cc1ccc2occ(C(c3nnnn3C3CCCC3)N3CCN(C(=O)c4ccco4)CC3)c(=O)c2c1 (configuration not stated)	-1	16	0	-1	18	x	x
CN(C)CC(CCCCC(CN(C)C)C(=O)c1ccccc1)C(=O)c1ccccc1 (configuration not stated)	0	56*	-8	-1	1	43*	54*
CCN(C[C@H]1N[C@@](CC)(C(=O)OC)[C@H]2C(=O)N(Cc3ccccc3)C(=O)[C@@H]12)C(=O)Nc1ccc(C)cc1	1	19	5	1	10	x	x
CN(CCOc1ccc(Cl)cc1)C(=O)C1CCN(C(=O)c2ccc(F)cc2)CC1	0	-5	8	-2	14	x	x
O=C(NC(CO)c1ccccc1)c1ccco1 (configuration not stated)	1	-22	0	0	2	x	x
COC(=O)Cc1cc(=O)[nH]c(/N=C(\N)Nc2ccccc2)n1	0	0	17	-1	-4	x	x
CCOC(=O)/C(C#N)=C/C1=C(N2CCOCC2)CC(C)(C)OC1	-1	4	0	0	-26	x	x
CCc1ccc(NC(=S)NC2CCN(Cc3ccccc3)CC2)cc1	-2	24	20	0	13	x	x
Cc1cc(N/N=C/c2c(O)ccc3ccccc23)nc(-c2ccccc2O)n1	3	61*	-6	-4	1	53*	39*
COc1cc2oc(-c3ccc(O)cc3)cc(=O)c2c(OC)c1O	1	51*	25	3	1	17	x
O=C(N/N=C1/CCCc2ccccc21)c1cc([N+](=O)[O-])cc([N+](=O)[O-])c1	4	67*	-13	2	6	30	94*
Cc1ccc(CNC(=O)C2CCC(=O)N(C3CCCC3)C2)c(F)c1F (configuration not stated)	3	-9	6	0	-2	x	x
CC(C)(C)c1nc2ccccc2c2nnc(SCC(=O)Nc3nccs3)n12	6	68*	0	17	3	60*	50*
COc1ccc(C(=O)NC2CCCc3ccccc32)cc1OC1CCN(C(C)=O)CC1 (configuration not stated)	0	-2	-6	-1	6	x	x
O=C(NNC(=O)c1ccc([N+](=O)[O-])cc1Cl)c1ccncc1	4	-17	-1	1	-14	x	x
COc1ccc(-n2cc(CNC3CCN(C)CC3)c(-c3cccc(F)c3)n2)cc1	3	66*	14	0	-2	57*	41*
SMILES	UPR CHOP act	Mdm2-MdmX inh	UBC13 polyUb	UPR XBP1 act	Apaf-1 inh	Mdm2-MdmX conf	FLuc counter
COc1ccc(NC(=O)CN2CCN(c3ccccn3)CC2)cc1Cl	1	-1	2	-2	7	x	x
Cn1nc(C(=O)Nc2cccc(S(=O)(=O)N3CCCC3)c2)c2ccccc2c1=O	2	54*	6	5	6	2	x
OC(COCC(F)(F)C(F)(F)C(F)(F)C(F)F)Cn1c2ccc(Cl)cc2c2cc(Cl)ccc21 (configuration not stated)	1	95*	-3	0	-1	28	x
COCCn1c(C)cc(C2=NNC(=Nc3ccccc3)SC2)c1C	-1	62*	-10	-2	5	73*	81*
COc1cc2c(cc1OC)C(C)N(C(=O)c1cc3c(C)cc(C)cc3[nH]1)CC2 (configuration not stated)	-1	67*	2	-2	24	73*	48*
CCCN(S(=O)(=O)c1ccccc1F)S(=O)(=O)c1ccccc1Br	0	3	2	-2	29	x	x
N=c1n(CCCOc2ccccc2Cl)c2ccccc2n1CC(N)=O	0	65*	7	0	-10	42*	63*
FC(F)Oc1ccc(NC(=S)NCc2ccccc2)cc1	-1	13	-8	-1	2	x	x
COC(=O)Cc1[nH]n(-c2nc3ccccc3s2)c(=O)c1C(C)=Nc1ccc(C)cc1	-10	56*	-6	-13	8	56*	32
COc1ccc(NC(=O)CN(C)C(=O)CCCc2nc3ccccc3c(=O)[nH]2)cc1	2	12	6	-2	-5	x	x
COc1cc(-c2cc(-c3ccc(F)cc3)nc(N)c2C#N)ccc1O	1	71*	9	8	9	52*	56*
COc1ccc(OC)c(C2=Nn3c(nnc3C3CCCCC3)SC2)c1	1	23	8	0	18	x	x
CN(C)CCNC(=O)C(c1ccccc1)c1ccccc1	0	12	9	-1	-5	x	x
COc1ccc2nc3cc(Cl)ccc3c(Nc3cc(C(C)C)c(O)cc3C)c2c1	4	94*	-6	4	34	64*	64*
COc1ccc(NC(=O)CSc2nc3c([nH]c4ccccc43)c(=O)n2C)c(OC)c1	4	60*	-11	9	0	20	x
COc1cc([N+](=O)[O-])ccc1NC(=O)CCS(=O)(=O)c1ccc2c(c1)n(C)c(=O)c(=O)n2C	4	-3	-7	-2	-6	x	x
CCCSc1cc(NCCOC(C)=O)c([N+](=O)[O-])c2nonc12	-2	-5	-19	-2	7	x	x

Compound activity as filed in PubChem.
